Measured values collected from several papers.
Lines come from different studies, so protocols differ.
Target: Wee1-like protein kinase (WEE1, Homo sapiens, UniProt P30291)

SMILES | read-out | technique | concentration | remaining binding
FC(F)(F)c1ccc2c(c1)nc(-c1cccnc1)n2C1CC1 | cell-free assay | competition with immobilised ligand | 1 µM | 93%
O=C(c1ccc(Nc2ncc(Cl)c(-c3cc4ccccc4s3)n2)cc1)N1CCC(N2CCCC2)CC1 | binding | competition with immobilised ligand | 1 µM | 11%
CN(CCCC(F)(F)F)c1nccc(-c2cnn3ncccc23)n1 | binding | – | 1 µM | 100%
CCC(=O)N[C@H]1CC[C@@H](C(=O)N(C)c2ccc(-c3nc4ccccc4o3)cc2)C1 | cell-free assay | competition with immobilised ligand | 1 µM | 100%
COc1cnc(Nc2cccc(S(N)(=O)=O)c2)nc1N1CCN(c2ccccc2)CC1 | binding | competition with immobilised ligand | 1 µM | 100%
O=C(NCCCN1CCOCC1)c1ccc(Nc2ncc(Cl)c(-c3ccc(Cl)s3)n2)cc1 | binding | competition with immobilised ligand | 1 µM | 15%
CO[C@@H](C)c1c(Nc2ccc([C@@H](N(C)C(=O)C3CCS(=O)(=O)CC3)C(F)(F)F)cc2)cnc2cc(Cl)nn12 | cell-free assay | competition with immobilised ligand | 1 µM | 92%
c1cnn2ncc(-c3ccnc(N4CCC45COC5)n3)c2c1 | binding | – | 1 µM | 92%
CNC(=O)[C@@H]1CC[C@@H](n2c(-c3ccc4cnccc4c3)nc3ccc(C(=O)NCc4cccc(C(N)=O)c4)cc32)C1 | binding | competition with immobilised ligand | 1 µM | 98%
N[C@@H]1CCN(c2nccc(-c3cnn4ncccc34)n2)C1 | binding | – | 1 µM | 100%
COc1ncc2cc3ccccc3nc2c1C#N | cell-free assay | competition with immobilised ligand | 5 µM | 98%
F[C@@H]1CCN(c2nccc(-c3cnn4ncccc34)n2)C1 | binding | – | 1 µM | 100%
CCCOc1ccc([C@@H]2[C@@H](C(=O)O)[C@H](c3ccc4c(c3)OCO4)CN2CC(=O)Nc2c(CC)cccc2CC)cc1 | cell-free assay | competition with immobilised ligand | 1 µM | 95%
C[C@@H]1CCN(c2nccc(-c3cnn4ncccc34)n2)C1 | binding | – | 1 µM | 100%
O=C(c1ccc(Nc2ncc(Cl)c(-c3ccc(Cl)s3)n2)cc1)N1CCC(N2CCCC2)CC1 | binding | competition with immobilised ligand | 1 µM | 11%
Nc1ncc2c(n1)-c1c([nH]c3ccc(C#CC4CC4)cc13)CCCC2 | binding | competition with immobilised ligand | 1 µM | 87%
Cc1c[nH]c2nccc(Oc3c(F)cc(Nc4cc(Cl)nc(N)n4)cc3F)c12 | cell-free assay | competition with immobilised ligand | 0.1 µM | 100%
CC1CCCN1c1nccc(-c2cnn3ncccc23)n1 (stereo not shown) | binding | – | 1 µM | 100%
CC(C)CC(=O)N1CCc2nc(-c3ccc(Br)cc3)nc(N(C)Cc3ccccc3)c2C1 | cell-free assay | competition with immobilised ligand | 0.1 µM | 100%
O=C(NCC1CCOCC1)c1n[nH]cc1NC(=O)c1c(F)cccc1F | binding | competition with immobilised ligand | 1 µM | 97%
CN(C)c1ncc(F)c(-c2cnn3ncccc23)n1 | binding | – | 1 µM | 100%
O=C(NCc1ncc(C(F)(F)F)cc1Cl)c1ccc2c(c1)C1(CCS(=O)(=O)CC1)[C@@H](C1CC1)N2S(=O)(=O)c1ccc(F)cc1 | cell-free assay | competition with immobilised ligand | 1 µM | 100%
